Measurements as given in ChEMBL document CHEMBL3526120, “Plasma stability-dependent circulation of acyl glucuronide metabolites in humans: how circulating metabolite profiles of muraglitazar and peliglitazar can lead to misleading risk assessment” (Drug Metab Dispos, 2011).

Legend:
[1] = test system: Homo sapiens; test: Drug metabolism in human plasma assessed as acyl isomer formation at 10 mg, po administered as single dose by HPLC analysis; assay type: ADME, organism-based; details: in vivo
Summary of the method: (§1)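 Healthy male volunteers received a single oral [14C] dose (approximately 100 μCi) in PEG-400 after fasting. K2EDTA blood drawn at 1, 4, 12 and 24 h. Plasma acidified to 5% acetic acid, stored at -20°C, pooled across subjects and extracted three times with methanol/acetonitrile (1:3). Radio-HPLC used fraction collection and counting; protein pellets were counted after NaOH digestion.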

[2] = test system: Homo sapiens; test: Drug metabolism in human plasma assessed as peliglitazar-1-O-beta-acyl glucuronide formation at 10 mg, po administered as single dose measured after 1 to 24 hrs by HPLC analysis; assay type: ADME, organism-based; details: in vivo; summary of the method: as §1
[3] = test system: Liver microsome; test: Drug metabolism in human liver microsomes assessed as glucuronidation rate per mg of protein at 10 uM after 15 mins by LC-MS/HPLC analysis in presence of 2 mM UDPGA; assay type: ADME; details: 0.25 h
Summary of the method: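 Human liver microsomes (1 mg/mL protein) with substrate 10 μM final, UDPGA 2 mM, MgCl2 10 mM, Tris 100 mM pH 7.4. Started with substrate at 37°C, stopped after 15 min with one volume acetonitrile, centrifuged. Supernatant analysed by LC/MS; fraction from the 278 nm UV trace as metabolite/(metabolite + parent).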

[4] = test system: Hepatocyte; test: Drug metabolism in human hepatocytes assessed as glucuronidation rate per 10^6 cells at 5 uM after 1 hr by LC-MS/HPLC analysis in Krebs-Henseleit buffer
[5] = test system: Homo sapiens; test: Drug metabolism in human plasma assessed as muraglitazar-1-O-beta-acyl glucuronide formation at 20 mg, po administered as single dose after 1 hr by HPLC analysis; assay type: ADME, organism-based; details: in vivo; summary of the method: as §1
[6] = test system: Homo sapiens; test: Drug metabolism in human plasma assessed as acyl isomer formation at 20 mg, po administered as single dose by HPLC analysis; assay type: ADME, organism-based; details: in vivo; summary of the method: as §1
[7] = test system: Homo sapiens; test: Drug metabolism in human plasma assessed as muraglitazar-1-O-beta-acyl glucuronide formation at 20 mg, po administered as single dose measured after 4 to 24 hrs by HPLC analysis; assay type: ADME, organism-based; details: in vivo; summary of the method: as §1
[8] = Drug excretion in human urine treated with [14C]muraglitazar at 20 mg, po measured during 0 to 168 hrs; assay type: ADME, organism-based; details: in vivo
[9] = test system: Homo sapiens; test: Drug level in human plasma assessed as compound formation treated with [14C]muraglitazar at 20 mg, po administered as single dose measured after 1 hr by HPLC analysis; assay type: ADME, organism-based; details: in vivo
Summary of the method: (§2)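 Healthy males aged 18–45 (four subjects) fasted at least 8 h, then took a single oral PEG-400 solution (~100 μCi) of [14C]muraglitazar 20 mg or [14C]peliglitazar 10 mg. K2EDTA plasma was taken at 1, 4, 12 and 24 h, acidified to 5% acetic acid and stored at -20 °C. Plasma was pooled across subjects, extracted three times with methanol/acetonitrile (1:3), and fractions from HPLC system II were radiocounted. Concentration came from relative radioactivity distribution, total radioactivity and specific activity.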

[10] = test system: Liver microsome; test: Drug metabolism in human liver microsomes assessed as glucuronide oxidation rate per mg of protein in presence of NADPH; assay type: ADME
Summary of the method: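 Acyl glucuronide (20 μM) was incubated for 15 min with human liver microsomes (2 mg/mL protein) in 50 mM sodium phosphate, with and without 1 mM NADPH. Products were separated on HPLC system II, quantified by UV at 278 nm and identified by LC/MS.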

[11] = test system: Plasma; test: Stability in human plasma assessed as aglycon formation rate by HPLC analysis in presence of 50 mM phosphate; assay type: ADME, cell-free
Summary of the method: (§3)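 Synthetic 1-O-β-acyl glucuronide at 50 μg/mL, incubated at 37°C and pH 7.4. […] used 50 mM sodium phosphate buffer; […] used human plasma buffered with 50 mM phosphate. Samples were taken at 0.25–48 h (3 tubes per time point), frozen at -80 °C and run on HPLC system III. Aglycon formation rate is the mean of rates within the linear range (<3 hr).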

[12] = Drug excretion in human bile treated with [14C]muraglitazar at 20 mg, po measured during 3 to 8 hrs; assay type: ADME, organism-based; details: in vivo
[13] = Chemical stability of compound assessed as aglycon formation rate in 50 mM phosphate buffer at pH 7.4 by HPLC analysis; assay type: physicochemical; summary of the method: as §3
[14] = test system: Homo sapiens; test: Drug level in human plasma assessed as compound formation treated with [14C]peliglitazar at 10 mg, po administered as single dose measured after 1 to 24 hrs by HPLC analysis; assay type: ADME, organism-based; details: in vivo; summary of the method: as §2
[15] = Drug excretion in human urine treated with [14C][…] at […], po measured during 0 to 168 hrs; assay type: ADME, organism-based; details: in vivo
[16] = Drug excretion in human bile treated with [14C][…] at […], po measured during 3 to 8 hrs; assay type: ADME, organism-based; details: in vivo
[17] = Drug excretion in human urine at 20 mg, po measured during 0 to 168 hrs; assay type: ADME, organism-based; details: read-out: Drug excretion
[18] = Drug excretion in human bile at 20 mg, po measured during 3 to 8 hrs; assay type: ADME, organism-based; details: read-out: Drug excretion

| SMILES | Drug metabolism [3] [pmol/min] | Drug metabolism [4] [pmol/min] | Drug metabolism [10] [pmol/min] | Drug metabolism [11] [ug/ml.hr] | Drug metabolism [13] [ug/ml.hr] | dose excreted [17] [%] | dose excreted [18] [%] | further results |
| --- | --- | --- | --- | --- | --- | --- | --- | --- |
| COc1ccc(OC(=O)N(CC(=O)O)[14C@@H](C)c2ccc(O[14CH2]Cc3nc(-c4ccccc4)oc3C)cc2)cc1 | 32 | 49 |  |  |  |  |  | Drug metabolism [1]: metabolite_not_detected; Drug metabolism [2]: metabolite_detected |
| COc1ccc(OC(=O)N(CC(=O)O)C[14c]2[14cH][14cH][14c](OCCc3nc(-c4ccccc4)oc3C)[14cH][14cH]2)cc1 | 33 | 60 |  |  |  |  |  | Drug metabolism [5]: metabolite_detected; Drug metabolism [6]: metabolite_not_detected; Drug metabolism [7]: metabolite_not_detected |
| COc1ccc(OC(=O)N(CC(=O)O[C@@H]2O[C@H](C(=O)O)[C@@H](O)[C@H](O)[C@H]2O)Cc2ccc(OCCc3nc(-c4ccccc4)oc3C)cc2)cc1 |  |  | 22 | 16.7 | 3.5 |  |  | Drug excretion [8]: 0.81%; Drug metabolism [9]: metabolite_detected; Drug excretion [12]: 15% |
| COc1ccc(OC(=O)N(CC(=O)O[C@@H]2O[C@H](C(=O)O)[C@@H](O)[C@H](O)[C@H]2O)[C@@H](C)c2ccc(OCCc3nc(-c4ccccc4)oc3C)cc2)cc1 |  |  | 24 | 5.9 | 0.5 |  |  | Drug metabolism [14]: metabolite_detected; Drug excretion [15]: 0.24%; Drug excretion [16]: 16% |
| COc1ccc(OC(=O)N(CC(=O)O)Cc2ccc(OCCc3nc(-c4ccccc4)oc3C)cc2)cc1 [MURAGLITAZAR] |  |  |  |  |  | 2.13 | 39.9 |  |
| COc1ccc(OC(=O)N(CC(=O)O)[C@@H](C)c2ccc(OCCc3nc(-c4ccccc4)oc3C)cc2)cc1 [PELIGLITAZAR] |  |  |  |  |  | 1.24 | 24.4 |  |
